pIC50: −log10 of the molar value.

For assay [1], the species on record is Homo sapiens. Put plainly: Selectivity index, ratio of IC50 for human FBPase N125A mutant expressed in Escherichia coli BL21 (DE3) to IC50 for human FBPase expressed in Escherichia coli BL21 (DE3). In a few lines:
(§1)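 IC50 values for each FBPase point mutant and for wild-type human FBPase came from the same malachite-green assay. The index is mutant IC50 divided by wild-type IC50.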

Assay [2] deals with T1, Fructose-1,6-bisphosphatase 1 (Homo sapiens, UniProt P09467).
T1 sequence (P09467 whole entry): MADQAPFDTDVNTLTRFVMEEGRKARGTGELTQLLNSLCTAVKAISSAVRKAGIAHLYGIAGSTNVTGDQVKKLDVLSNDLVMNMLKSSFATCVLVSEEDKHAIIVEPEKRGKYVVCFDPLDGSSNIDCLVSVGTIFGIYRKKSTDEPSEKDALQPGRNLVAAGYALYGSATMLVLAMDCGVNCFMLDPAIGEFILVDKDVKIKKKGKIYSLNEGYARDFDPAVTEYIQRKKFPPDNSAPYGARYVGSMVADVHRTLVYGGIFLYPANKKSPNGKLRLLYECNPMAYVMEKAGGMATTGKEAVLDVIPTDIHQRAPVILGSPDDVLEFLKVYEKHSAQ
Put plainly: Inhibition of human FBPase expressed in Escherichia coli BL21 (DE3) using FBP as substrate incubated for 5 mins by malachite green dye based spectrophotometry.

For assay [3], the species on record is Homo sapiens. Briefly: Selectivity index, ratio of IC50 for human FBPase C38S mutant expressed in Escherichia coli BL21 (DE3) to IC50 for human FBPase expressed in Escherichia coli BL21 (DE3). In a few lines: as §1
Assay [4] is filed under the species Homo sapiens. Put plainly: Selectivity index, ratio of IC50 for human FBPase C92S mutant expressed in Escherichia coli BL21 (DE3) to IC50 for human FBPase expressed in Escherichia coli BL21 (DE3). In short, it runs like this: as §1
Assay [5] is filed under the species Homo sapiens. Put plainly: Selectivity index, ratio of IC50 for human FBPase C116S mutant expressed in Escherichia coli BL21 (DE3) to IC50 for human FBPase expressed in Escherichia coli BL21 (DE3). In a few lines:
as §1

The species entered for assay [6] is Homo sapiens. Put plainly: Selectivity index, ratio of IC50 for human FBPase C128S mutant expressed in Escherichia coli BL21 (DE3) to IC50 for human FBPase expressed in Escherichia coli BL21 (DE3). In a few lines:
as §1

The species named for assay [7] is Homo sapiens. Briefly: Selectivity index, ratio of IC50 for human FBPase C179S mutant expressed in Escherichia coli BL21 (DE3) to IC50 for human FBPase expressed in Escherichia coli BL21 (DE3). In a few lines:
as §1

Assay [8] is filed under the species Homo sapiens. Briefly: Selectivity index, ratio of IC50 for human FBPase C183S mutant expressed in Escherichia coli BL21 (DE3) to IC50 for human FBPase expressed in Escherichia coli BL21 (DE3). In a few lines:
as §1

The species named for assay [9] is Homo sapiens. Put plainly: Selectivity index, ratio of IC50 for human FBPase C281S mutant expressed in Escherichia coli BL21 (DE3) to IC50 for human FBPase expressed in Escherichia coli BL21 (DE3). In short, it runs like this:
as §1

The species named for assay [10] is Homo sapiens. Put plainly: Selectivity index, ratio of IC50 for human FBPase S124A mutant expressed in Escherichia coli BL21 (DE3) to IC50 for human FBPase expressed in Escherichia coli BL21 (DE3). In a few lines: as §1
The species named for assay [11] is Homo sapiens. Put plainly: Selectivity index, ratio of IC50 for human FBPase R243A mutant expressed in Escherichia coli BL21 (DE3) to IC50 for human FBPase expressed in Escherichia coli BL21 (DE3). In a few lines:
as §1

The species entered for assay [12] is Homo sapiens. Put plainly: Selectivity index, ratio of IC50 for human FBPase R254A mutant expressed in Escherichia coli BL21 (DE3) to IC50 for human FBPase expressed in Escherichia coli BL21 (DE3). In a few lines:
as §1

The species entered for assay [13] is Homo sapiens. Briefly: Selectivity index, ratio of IC50 for human FBPase Y258A mutant expressed in Escherichia coli BL21 (DE3) to IC50 for human FBPase expressed in Escherichia coli BL21 (DE3). In a few lines:
as §1

In assay [14] the target is Fructose-1,6-bisphosphatase 1 (Homo sapiens, UniProt P09467, C129S). Put plainly: Inhibition of human FBPase C128S mutant expressed in Escherichia coli BL21 (DE3) using FBP as substrate incubated for 5 mins by malachite green dye based spectrophotometry. In short, it runs like this: (§2)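 Recombinant human FBPase (wild type or point mutants) was expressed in E. coli BL21 (DE3), purified and stored in 50% glycerol at -20 °C. Reactions ran 5 min at 37 °C, and released phosphate was read by malachite green.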
Fructose-1,6-bisphosphatase 1 (Homo sapiens, UniProt P09467, C129S), sequence (P09467 2-338 C129S limits assumed): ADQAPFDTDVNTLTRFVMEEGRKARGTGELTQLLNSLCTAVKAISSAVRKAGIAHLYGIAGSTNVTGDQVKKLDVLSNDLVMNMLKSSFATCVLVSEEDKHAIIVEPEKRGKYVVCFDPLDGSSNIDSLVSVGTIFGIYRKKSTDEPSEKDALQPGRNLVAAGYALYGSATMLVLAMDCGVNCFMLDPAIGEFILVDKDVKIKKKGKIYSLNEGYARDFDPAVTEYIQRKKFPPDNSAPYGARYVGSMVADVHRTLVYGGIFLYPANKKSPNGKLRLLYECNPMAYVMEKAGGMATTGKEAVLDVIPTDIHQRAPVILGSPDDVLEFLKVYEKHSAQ

The target in assay [15] is Fructose-1,6-bisphosphatase 1 (Homo sapiens, UniProt P09467, C39S). Put plainly: Inhibition of human FBPase C38S mutant expressed in Escherichia coli BL21 (DE3) using FBP as substrate incubated for 5 mins by malachite green dye based spectrophotometry. In short, it runs like this:
as §2

In assay [16] the target is Fructose-1,6-bisphosphatase 1 (Homo sapiens, UniProt P09467, C93S). Put plainly: Inhibition of human FBPase C92S mutant expressed in Escherichia coli BL21 (DE3) using FBP as substrate incubated for 5 mins by malachite green dye based spectrophotometry. In short, it runs like this: as §2
Fructose-1,6-bisphosphatase 1 (Homo sapiens, UniProt P09467, C93S), sequence (P09467 2-338 C93S limits assumed): as the sequence (P09467 2-338 C129S limits assumed) above, with C92S, S128C counted along it
Assay [17] concerns the target Fructose-1,6-bisphosphatase 1 (Homo sapiens, UniProt P09467, C117S). Briefly: Inhibition of human FBPase C116S mutant expressed in Escherichia coli BL21 (DE3) using FBP as substrate incubated for 5 mins by malachite green dye based spectrophotometry. In a few lines: as §2
Assay [18] has as its target Fructose-1,6-bisphosphatase 1 (Homo sapiens, UniProt P09467, C180S). Put plainly: Inhibition of human FBPase C179S mutant expressed in Escherichia coli BL21 (DE3) using FBP as substrate incubated for 5 mins by malachite green dye based spectrophotometry. In a few lines: as §2
The target in assay [19] is Fructose-1,6-bisphosphatase 1 (Homo sapiens, UniProt P09467, C184S). Briefly: Inhibition of human FBPase C183S mutant expressed in Escherichia coli BL21 (DE3) using FBP as substrate incubated for 5 mins by malachite green dye based spectrophotometry. In short, it runs like this:
as §2

In assay [20] the target is Fructose-1,6-bisphosphatase 1 (Homo sapiens, UniProt P09467, C282S). Put plainly: Inhibition of human FBPase C281S mutant expressed in Escherichia coli BL21 (DE3) using FBP as substrate incubated for 5 mins by malachite green dye based spectrophotometry. In short, it runs like this: as §2
Fructose-1,6-bisphosphatase 1 (Homo sapiens, UniProt P09467, C282S), sequence (P09467 2-338 C282S limits assumed): as the sequence (P09467 2-338 C129S limits assumed) above, with S128C, C281S counted along it
The target in assay [21] is Fructose-1,6-bisphosphatase 1 (Homo sapiens, UniProt P09467, S125A). Put plainly: Inhibition of human FBPase S124A mutant expressed in Escherichia coli BL21 (DE3) using FBP as substrate incubated for 5 mins by malachite green dye based spectrophotometry. In short, it runs like this:
as §2

For assay [22], the target named is Fructose-1,6-bisphosphatase 1 (Homo sapiens, UniProt P09467, N126A). Briefly: Inhibition of human FBPase N125A mutant expressed in Escherichia coli BL21 (DE3) using FBP as substrate incubated for 5 mins by malachite green dye based spectrophotometry. In short, it runs like this:
as §2

In assay [23] the target is Fructose-1,6-bisphosphatase 1 (Homo sapiens, UniProt P09467, R244A). Put plainly: Inhibition of human FBPase R243A mutant expressed in Escherichia coli BL21 (DE3) using FBP as substrate incubated for 5 mins by malachite green dye based spectrophotometry. In short, it runs like this:
as §2

Assay [24] addresses Fructose-1,6-bisphosphatase 1 (Homo sapiens, UniProt P09467, R255A). Put plainly: Inhibition of human FBPase R254A mutant expressed in Escherichia coli BL21 (DE3) using FBP as substrate incubated for 5 mins by malachite green dye based spectrophotometry. In a few lines:
as §2

Fructose-1,6-bisphosphatase 1 (Homo sapiens, UniProt P09467, C117S), sequence (P09467 2-338 C117S limits assumed): as the sequence (P09467 2-338 C129S limits assumed) above, with C116S, S128C counted along it
Fructose-1,6-bisphosphatase 1 (Homo sapiens, UniProt P09467, C184S), sequence (P09467 2-338 C184S limits assumed): as the sequence (P09467 2-338 C129S limits assumed) above, with S128C, C183S counted along it
Fructose-1,6-bisphosphatase 1 (Homo sapiens, UniProt P09467, S125A), sequence (P09467 2-338 S125A limits assumed): as the sequence (P09467 2-338 C129S limits assumed) above, with S124A, S128C counted along it
Fructose-1,6-bisphosphatase 1 (Homo sapiens, UniProt P09467, R255A), sequence (P09467 2-338 R255A limits assumed): as the sequence (P09467 2-338 C129S limits assumed) above, with S128C, R254A counted along it
Fructose-1,6-bisphosphatase 1 (Homo sapiens, UniProt P09467, C180S), sequence (P09467 2-338 C180S limits assumed): as the sequence (P09467 2-338 C129S limits assumed) above, with S128C, C179S counted along it
Fructose-1,6-bisphosphatase 1 (Homo sapiens, UniProt P09467, C39S), sequence (P09467 2-338 C39S limits assumed): as the sequence (P09467 2-338 C129S limits assumed) above, with C38S, S128C counted along it
Fructose-1,6-bisphosphatase 1 (Homo sapiens, UniProt P09467, R244A), sequence (P09467 2-338 R244A limits assumed): as the sequence (P09467 2-338 C129S limits assumed) above, with S128C, R243A counted along it
Fructose-1,6-bisphosphatase 1 (Homo sapiens, UniProt P09467, N126A), sequence (P09467 2-338 N126A limits assumed): as the sequence (P09467 2-338 C129S limits assumed) above, with N125A, S128C counted along it

Regarding `N#Cc1ccc(/C=C/[N+](=O)[O-])cc1`, the Ratio IC50 in the assay filed under Homo sapiens [1] is greater than 556; in the assay listed under Homo sapiens [3] it was 1.4; in the assay filed under Homo sapiens [4] it was 0.97; in the assay filed under Homo sapiens [5], 0.94; in the assay filed under Homo sapiens [6], greater than 1000; in the assay listed under Homo sapiens [7], 1.2. For the same molecule, the Ratio IC50 in the assay listed under Homo sapiens [8] amounted to 1.2; in the assay listed under Homo sapiens [9], 1.7; in the assay listed under Homo sapiens [10], 3.8; in the assay filed under Homo sapiens [11], 1.9; in the assay filed under Homo sapiens [12], 10; in the assay filed under Homo sapiens [13], 4.2. In addition, the pIC50 in assay [2] was 6.44; in assay [14], less than 3.46; in [15] it was 6.31; in assay [16], 6.47; in assay [17], 6.48; in [18], 6.37. Besides, the pIC50 in assay [19] is 6.36; in [20] it was 6.21; in assay [21], 5.85; in assay [22], less than 3.70; in assay [23], 6.17; in [24] it was 5.44.

As to `CCOC(=O)C(C)(C)Oc1ccc(F)c(/C=C/[N+](=O)[O-])c1`, the Ratio IC50 in the assay listed under Homo sapiens [1] was 492; in the assay listed under Homo sapiens [3] it was 1; in the assay filed under Homo sapiens [4], 1; in the assay filed under Homo sapiens [5], 1.6; in the assay listed under Homo sapiens [6] it was greater than 820; in the assay filed under Homo sapiens [7], 5.9. Moreover, the Ratio IC50 is 1.6 in the assay filed under Homo sapiens [8]; 1.5 in the assay listed under Homo sapiens [9]; 39 in the assay listed under Homo sapiens [10]; 28 in the assay listed under Homo sapiens [11]; 20 in the assay filed under Homo sapiens [12]; 4.8 in the assay listed under Homo sapiens [13]. In addition, the pIC50 in assay [2] is 6.21; in assay [14], less than 3.30; in assay [15], 6.18; in [16], 6.19; in assay [17], 6.02; in assay [18], 5.44. Besides, the pIC50 is 6.01 in assay [19]; 5.89 in assay [20]; 4.62 in [21]; less than 3.52 in assay [22]; 4.77 in [23]; 4.92 in [24].

Turning to `O=[N+]([O-])/C=C/c1cccc(F)c1`, the Ratio IC50 in the assay listed under Homo sapiens [1] was greater than 625; in the assay filed under Homo sapiens [3] it was 3.8; in the assay listed under Homo sapiens [4], 1.9; in the assay listed under Homo sapiens [5], 3.4; in the assay listed under Homo sapiens [6], greater than 1010; in the assay listed under Homo sapiens [7] it was 2.8. In addition, the Ratio IC50 came out at 2.8 in the assay filed under Homo sapiens [8]; 7.2 in the assay filed under Homo sapiens [9]; 37.8 in the assay listed under Homo sapiens [10]; 6.9 in the assay filed under Homo sapiens [11]; 26 in the assay filed under Homo sapiens [12]; 19 in the assay filed under Homo sapiens [13]. Also, the pIC50 is 6.49 in assay [2]; less than 3.46 in assay [14]; 5.92 in [15]; 6.21 in assay [16]; 5.96 in assay [17]; 6.05 in [18]. Besides, the pIC50 is 6.04 in [19]; 5.64 in assay [20]; 4.92 in [21]; less than 3.70 in assay [22]; 5.66 in [23]; 5.08 in [24].

A word on the pIC50: it is the IC50 on a negative log10 scale, so that one unit is a factor of ten.

For the origin of these results see ChEMBL document CHEMBL4311987, “Discovery of novel allosteric site and covalent inhibitors of FBPase with potent hypoglycemic effects” (Eur J Med Chem, 2019).
